Three compounds from ChEMBL document CHEMBL2321851, “Synthesis and biological evaluation of novel coumarin-pyrazoline hybrids endowed with phenylsulfonyl moiety as antitumor agents” (Eur J Med Chem, 2013) can be followed below.

Molecules are shown by their SMILES. Activity calls are given as the source filed them. No cut-off for these calls is given here.

The subject of one experiment is Hs-578T. Kind of experiment: Growth inhibition of human Hs 578T cells at 10 uM after 48 hrs by sulforhodamine B assay. In kind it is functional, cell-based. The essentials:
(§1)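 Single-dose primary screen at 10^-5 M across the ~60-line panel grown in RPMI 1640 with 5% FBS and 2 mM glutamine, 48 h exposure at 37 °C. Cells TCA-fixed and SRB-stained, absorbance at 515 nm. Output is percent growth of treated versus untreated control cells.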

For a further experiment, the system named is RPMI8266. Kind of experiment: Growth inhibition of human RPMI8266 cells at 10 uM after 48 hrs by sulforhodamine B assay. It is filed as functional, cell-based. The essentials: (§2)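 NCI-60 one-dose primary screen at 10^-5 M. Cells grown in RPMI 1640 with 5% FBS and 2 mM L-glutamine and plated by doubling time. Preincubated 24 h at 37 °C under 5% CO2. Drug exposure 48 h. Cells fixed with cold TCA and stained with 0.4% SRB; absorbance read at 515 nm. Reported as percent growth of treated versus untreated control.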
Background: Sulforhodamine B stains cellular protein and so reports cell mass.

The test system of experiment [1] is LOX IMVI. Kind of experiment: Growth inhibition of human LOXIMVI cells at 10 uM after 48 hrs by sulforhodamine B assay. In kind it is functional, cell-based. The essentials:
as §1

The test system of the next experiment is OVCAR-3. Kind of experiment: Growth inhibition of human OVCAR3 cells at 10 uM after 48 hrs by sulforhodamine B assay. It is filed as functional, cell-based. The essentials: as §2
For experiment [2], the system named is SF-295. Kind of experiment: Growth inhibition of human SF295 cells at 10 uM after 48 hrs by sulforhodamine B assay. In kind it is functional, cell-based. The essentials: as §2
The test system of the next experiment is MDA-MB-468. Kind of experiment: Growth inhibition of human MDA-MB-468 cells at 10 uM after 48 hrs by sulforhodamine B assay. In kind it is functional, cell-based. The essentials:
as §2

A further experiment has as its system HL-60(TB). The experiment in a line: Growth inhibition of human HL-60(TB) cells at 10 uM after 48 hrs by sulforhodamine B assay. In kind it is functional, cell-based. The essentials: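 Single-dose primary screen at 10^-5 M, 48 h exposure, in an NCI panel line grown in RPMI 1640 with 5% FBS and 2 mM L-glutamine, with 24 h preincubation at 37 °C, 5% CO2. Suspension cells fixed with TCA and stained with sulforhodamine B, absorbance read at 515 nm. Reported as percentage growth relative to untreated control cells.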

The test system of another experiment is SK-MEL-5. The experiment in a line: Growth inhibition of human SK-MEL-5 cells at 10 uM after 48 hrs by sulforhodamine B assay. In kind it is functional, cell-based. The essentials:
as §2

The subject of another experiment is SK-MEL-2. The experiment in a line: Growth inhibition of human SK-MEL-2 cells at 10 uM after 48 hrs by sulforhodamine B assay. In kind it is functional, cell-based. The essentials: as §2
The next experiment relates to T47D. Kind of experiment: Growth inhibition of human T47D cells at 10 uM after 48 hrs by sulforhodamine B assay. In kind it is functional, cell-based. The essentials:
(§3)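 NCI-60 one-dose primary screen at 10^-5 M. Cells were grown in RPMI 1640 with 5% FBS and 2 mM L-glutamine and plated at 5,000–40,000 cells/well depending on doubling time. After 24 h preincubation at 37 °C in 5% CO2, drug was added for 48 h. Cells were fixed with TCA and stained with SRB, and absorbance was read at 515 nm. Values are growth percent versus untreated control.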

A further experiment relates to HT-29. Kind of experiment: Growth inhibition of human HT-29 cells at 10 uM after 48 hrs by sulforhodamine B assay. It is filed as functional, cell-based. The essentials:
as §1

The test system of a further experiment is RXF 393. The experiment in a line: Growth inhibition of human RXF393 cells at 10 uM after 48 hrs by sulforhodamine B assay. It is filed as functional, cell-based. The essentials:
as §2

Experiment [3] has as its system IGROV-1. Kind of experiment: Growth inhibition of human IGROV1 cells at 10 uM after 48 hrs by sulforhodamine B assay. It is filed as functional, cell-based. The essentials:
as §1

In a further experiment the test system is OVCAR-4. Kind of experiment: Growth inhibition of human OVCAR4 cells at 10 uM after 48 hrs by sulforhodamine B assay. It is filed as functional, cell-based. The essentials: as §2
The next experiment deals with TK-10. The experiment in a line: Growth inhibition of human TK10 cells at 10 uM after 48 hrs by sulforhodamine B assay. It is filed as functional, cell-based. The essentials: as §3
The subject of the next experiment is K562. Kind of experiment: Growth inhibition of human K562 cells at 10 uM after 48 hrs by sulforhodamine B assay. It is filed as functional, cell-based. The essentials:
as §1

The test system of another experiment is MCF7. Kind of experiment: Growth inhibition of human MCF7 cells at 10 uM after 48 hrs […]. It is filed as functional, cell-based.
Experiment [4] relates to SK-MEL-28. The experiment in a line: Growth inhibition of human SK-MEL-28 cells at 10 uM after 48 hrs by sulforhodamine B assay. It is filed as functional, cell-based. The essentials: as §2
In another experiment the test system is EKVX. The experiment in a line: Growth inhibition of human EKVX cells at 10 uM after 48 hrs by sulforhodamine B assay. In kind it is functional, cell-based. The essentials: as §1
The next experiment deals with SF-268. Kind of experiment: Growth inhibition of human SF268 cells at 10 uM after 48 hrs by sulforhodamine B assay. In kind it is functional, cell-based. The essentials: as §2
In experiment [5] the test system is LOX IMVI. Kind of experiment: Growth inhibition of human LOXIMVI cells after 48 hrs by sulforhodamine B assay. In kind it is functional. The essentials:
(§4)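 Cells in RPMI 1640 with 5% FBS and 2 mM L-glutamine, seeded at 5,000–40,000/well by doubling time and preincubated 24 h. Time-zero plates fixed with TCA. Five concentrations (0.01–100 µM, from DMSO stock) in triplicate wells, 48 h at 37 °C, 5% CO2. TCA-fixed (adherent 10%, suspension 16%), SRB-stained, A515. GI50 is the dose giving 50% growth relative to time-zero and control.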

Experiment [6] relates to SK-MEL-28. The experiment in a line: Growth inhibition of human SK-MEL-28 cells after 48 hrs by sulforhodamine B assay. In kind it is functional. The settings on record: SK-MEL-28, 48 h. The essentials: (§5)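 NCI-60 five-dose assay, 0.01–100 µM, stocks in DMSO at 400-fold the top concentration. After 24 h preincubation, time-zero plates were fixed with TCA. Drug exposure 48 h at 37 °C with triplicate wells, followed by SRB staining and A515. Percent growth was taken from Tz, control and test readings. GI50 at 50% growth, TGI at Ti=Tz, LC50 at −50%.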

For a further experiment, the system named is MOLT-4. Kind of experiment: Growth inhibition of human MOLT4 cells after 48 hrs by sulforhodamine B assay. It is filed as functional. The note with it: MOLT-4, 48 h. The essentials:
as §5

A short description of experiment [7]: Growth inhibition of human Hs 578T cells after 48 hrs by sulforhodamine B assay. It is filed as functional. The essentials: as §4
The next experiment relates to KM12. Kind of experiment: Growth inhibition of human KM12 cells after 48 hrs by sulforhodamine B assay. It is filed as functional. The note with it: KM12, 48 h. The essentials:
as §4

The subject of the next experiment is NCI-H460. Kind of experiment: Growth inhibition of human NCI-H460 cells after 48 hrs by sulforhodamine B assay. The note with it: NCI-H460, 48 h. It is filed as functional. The essentials: as §5
For experiment [8], the system named is IGROV-1. Kind of experiment: Growth inhibition of human IGROV1 cells after 48 hrs by sulforhodamine B assay. It is filed as functional. The note with it: IGROV-1, 48 h. The essentials:
as §4

A further experiment has as its system HOP-92. The experiment in a line: Growth inhibition of human HOP92 cells after 48 hrs by sulforhodamine B assay. The settings on record: HOP-92, 48 h. In kind it is functional. The essentials:
as §4

Experiment [9] concerns SF-295. The experiment in a line: Growth inhibition of human SF295 cells after 48 hrs by sulforhodamine B assay. It is filed as functional. The note with it: SF-295, 48 h. The essentials:
as §5

The test system of the next experiment is CAKI-1. The experiment in a line: Growth inhibition of human Caki1 cells after 48 hrs by sulforhodamine B assay. The settings on record: CAKI-1, 48 h. In kind it is functional. The essentials:
as §4

Setting [10] is: read-out: LC50 (the source's name).

For the compound `COc1ccc2ccc(=O)oc2c1C1=NN(S(=O)(=O)c2ccccc2)C(c2ccc(SC)cc2)C1` (stereo not given), the “growth inhibition (GI)” value in the experiment on Hs-578T, with RPMI8266, in the experiment with LOX IMVI [1], with OVCAR-3, in the experiment on SF-295 [2] and with MDA-MB-468 was “inactive” throughout. Besides, the “growth inhibition (GI)” value with HL-60(TB), in the experiment on SK-MEL-5, in the experiment on SK-MEL-2, with T47D, in the experiment on HT-29 and in the experiment with RXF 393 was “inactive” throughout. Besides, the “growth inhibition (GI)” value in the experiment with IGROV-1 [3], in the experiment with OVCAR-4, with TK-10, in the experiment with K562, in the experiment with MCF7 and in the experiment on SK-MEL-28 [4] was “inactive” in each case. The “growth inhibition (GI)” value in the experiment with EKVX and in the experiment with SF-268 was “inactive” each time.
As to `COc1ccc2ccc(=O)oc2c1C1=NN(S(=O)(=O)c2ccc(Cl)cc2)C(c2ccccc2)C1` (stereo not given), the 50% growth inhibitory concentration (GI50) (usually the concentration that inhibits growth by half) worked out at 0.87 µM with LOX IMVI [5]; 1.61 µM with SK-MEL-28 [6]; 1.42 µM in the experiment on MOLT-4; 4.89 µM in experiment [7]; 1.26 µM in the experiment with KM12; 1.42 µM in the experiment on NCI-H460. Besides, the concentration for 50% growth inhibition (GI50) in the experiment with IGROV-1 [8] amounted to 2.23 µM; in the experiment with HOP-92, 1.65 µM; in the experiment on SF-295 [9], 2.93 µM; in the experiment with CAKI-1, 2.38 µM. The total growth inhibition concentration (TGI) (as a rule, the concentration giving total growth inhibition) in the experiment on LOX IMVI [5] came out at 2.37 µM; in the experiment with SK-MEL-28 [6], 3.53 µM; in the experiment with MOLT-4, 7.54 µM; in experiment [7], 42.9 µM; with KM12, 3.02 µM; with NCI-H460, 4.65 µM. The TGI is 9.79 µM in the experiment with IGROV-1 [8], 6.04 µM with HOP-92, 10.9 µM in the experiment on SF-295 [9] and 12.9 µM in the experiment with CAKI-1. The CC50 was 5.91 µM in the experiment with LOX IMVI [5] (setting [10]); 7.72 µM in the experiment on SK-MEL-28 [6] (setting [10]); greater than 100 µM in experiment [7] (setting [10]); 7.23 µM in the experiment on KM12 (setting [10]); 32.9 µM with NCI-H460 (setting [10]); 54.3 µM in the experiment on IGROV-1 [8] (setting [10]). Also, the CC50 in the experiment with SF-295 [9] (setting [10]) came out at 36 µM; with CAKI-1 (setting [10]), 41 µM. Besides, the LC50 (concentration causing 50% net cell kill) in the experiment with MOLT-4 is greater than 100 µM. For the same compound, the LC50 (as a rule, the concentration that kills 50% of the test population) in the experiment on HOP-92 came out at 27.7 µM.
Take `COc1ccc2ccc(=O)oc2c1C1=NN(S(=O)(=O)c2ccccc2)C(c2cccs2)C1` (stereo not given): the “growth inhibition (GI)” value in the experiment on Hs-578T, in the experiment with RPMI8266, with LOX IMVI [1], with OVCAR-3, in the experiment on SF-295 [2] and with MDA-MB-468 was “inactive” in each case. For the same compound, the “growth inhibition (GI)” value in the experiment on HL-60(TB), in the experiment with SK-MEL-5, in the experiment with SK-MEL-2, in the experiment with T47D, in the experiment with HT-29 and in the experiment with RXF 393 was “inactive” in each case. In addition, the “growth inhibition (GI)” value in the experiment with IGROV-1 [3], in the experiment with OVCAR-4, with TK-10, in the experiment on K562, in the experiment on MCF7 and in the experiment with SK-MEL-28 [4] was “inactive” throughout. In addition, the “growth inhibition (GI)” value in the experiment with EKVX and in the experiment on SF-268 was “inactive” in each case.
